# Only some compounds are listed: those with a hit (about 0.6% of all), similar ones and a draw of the others.
# PMI act satM6P – increases human PMI activity with near-saturating mannose 6-phosphate; activation factor at 20 µM; P34949; 190,000 compounds, 0.34% hits; coupled PMI enzyme assay, resazurin fluorescence, 20 min; hits give high values; 1 = untreated enzyme, 0 = substrate-free blank;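 active = activation factor of 2 or more at 20 µM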
# Target sequence (P34949 whole entry, looked up): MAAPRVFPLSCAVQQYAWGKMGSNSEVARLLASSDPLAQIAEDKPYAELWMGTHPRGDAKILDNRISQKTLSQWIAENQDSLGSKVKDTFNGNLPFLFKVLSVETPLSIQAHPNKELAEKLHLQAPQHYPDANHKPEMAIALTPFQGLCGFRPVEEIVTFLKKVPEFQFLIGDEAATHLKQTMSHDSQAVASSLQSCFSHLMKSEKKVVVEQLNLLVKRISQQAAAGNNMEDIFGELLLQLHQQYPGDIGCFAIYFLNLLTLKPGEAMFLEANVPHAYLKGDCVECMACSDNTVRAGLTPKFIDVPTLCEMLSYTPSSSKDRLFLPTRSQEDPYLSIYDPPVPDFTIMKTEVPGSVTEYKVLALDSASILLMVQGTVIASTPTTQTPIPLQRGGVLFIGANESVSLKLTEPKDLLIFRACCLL
#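 Test system – human PMI in coupled enzyme assay · Timing – 20 min incubation at room temperature · Detection – Diaphorase-driven resazurin-to-resorufin fluorescence, excitation 544, emission 590 nm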
# PMI act – phosphomannose isomerase (human) activation; activation factor at 20 µM; P34949; purified human PMI, coupled resazurin fluorescence, 20 min; hits give high values; 1 = vehicle control, 0 substrate-free wells; 190,000 compounds, 0.005% hits; AID 1214;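 active = activation factor of 2 or more at 20 µM, relative to plate controls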
# TNAP inh hiacc – TNAP (human) inhibition, high acceptor. P05186. purified TNAP, CDP-star luminescence, 1 M DEA. inhibition, % at 20 µM. 200,000 compounds, 0.03% hits;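 active = over 50% inhibition of tissue-nonspecific alkaline phosphatase at 20 µM in the single-dose screen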;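 note: plate controls were DMSO wells for no effect and EDTA-quenched wells as full inhibition for full effect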
# Rad51 HR inh – Rad51 (human) homologous recombination inhibition; hRad51 DNA strand exchange, fluorescence dequenching; inhibition, % at 10 µM; 200,000 compounds, 0.085% hits; AID 1385;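 active = inhibition above 40% at the single screening dose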;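 note: 0% = DMSO control wells and 100% = blanks with heterologous ssDNA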
#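 System: hRad51 filaments on single-stranded DNA; reagent: Fluorescein- and BHQ1-tagged 47-mer duplex; compound dosing: one concentration, 10 µM final; timing: filaments 15 min 37 °C, then compound 30 min; measured by: fluorescein emission 520 nm, excitation 485 nm; benchmarks: per-plate controls and blanks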
# TNAP act hiacc – activators of human TNAP at high phosphate acceptor concentration; P05186; activation factor at 20 µM; 200,000 tested, under 10 active; purified TNAP, CDP-star luminescence, 1 M DEA, 30 min; hits give high values; 0 = EDTA background, 1 = DMSO-only activity;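 active = activation factor at least 2 at 20 µM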
#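 Measured by: Luminescent substrate turnover signal | Test system: Human TNAP | Input: TNAP 1/800 final | Dosing: 20 µM single point | Schedule: 30 min, room temperature | Controls: EDTA wells as negative control, DMSO wells as positive control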
# TNAP inh noacc – TNAP (human) inhibition, acceptor-free conditions | inhibition, % at 20 µM | 200,000 compounds, 0.26% hits | AID 1012 | P05186 | purified TNAP, CDP-star luminescence, 30 min;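 active = tissue-nonspecific alkaline phosphatase inhibition above about 50% at 20 µM in the single-dose screen, limit read from the data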;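 note: 0% = DMSO negative control and 100% = EDTA positive control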
# Starred values were filed as active, the others as inactive; x = no result shown.
SMILES,PMI act satM6P,PMI act,TNAP inh hiacc,Rad51 HR inh,TNAP act hiacc,TNAP inh noacc
Clc1ccc(-c2ccc(SCc3ccccn3)nn2)cc1,1,1,-3,-10,1,0
CC(/C=C/c1ccco1)=N\NC(=O)CNc1ccc2ccccc2c1,0.3,0.6,2,3,1,3
c1ccc(CSc2ccc(-c3ccccn3)nn2)nc1,1,1,0,4,1,54*
S=C1NC2(CCCC2)Nc2ccccc21,2.3*,1.7,-5,-8,1,-11
CC(C)(C)c1ccc(-c2nc(C#N)c(NCc3cccnc3)o2)cc1,0.9,0.7,-3,4,1,-5
CCN(CC)C(=S)NC(=O)C12CC3CC(CC(C3)C1)C2,1,1,-3,6,1,-5
CCc1ccc(N(CC(=O)Nc2ccc(NC(C)=O)cc2)S(=O)(=O)c2ccccc2)cc1,0.8,0.8,-8,x,1.1,-11
CN(C)c1ccc(C2N3CC4(C)CN2CC(C)(C3)C4O)cc1 (stereo not drawn),1.1,1,-5,2,1.1,0
O=S1(=O)CCC(NC(=S)Nc2ccc(Cl)cc2)C1 (stereo not drawn),1.1,1.1,-5,-1,1,8
CC(NC(N)=O)C(=O)Nc1ccc(Cl)c(S(=O)(=O)Nc2ccc(Cl)cc2)c1 (stereo not drawn),1.1,1.1,1,8,1,-3
Cc1cc(=S)c2cccc(C)c2[nH]1,2.7*,1.7,-5,-2,1.1,0
O=C1/C(=C\c2ccc(O)c(O)c2)C(c2ccccc2)=NN1c1ccccc1,0.8,0.6,38,-6,0.6,88*
CC(=NC1CC1)c1c(-c2ccccc2)[nH]n(-c2nc3ccccc3s2)c1=O,0.9,1,-1,3,1,-11
CCOC(=O)C1CCN(Cc2cc(=O)n3c(-c4ccccc4)csc3n2)CC1,0.9,1,1,-2,1,-13
N#C/C(=C\c1c(F)cccc1Cl)c1nn(-c2ccccc2)c(-n2cccc2)c1C#N,x,x,x,14,x,x
CC(=O)/C(=N\Nc1ccc(Cl)cc1)Sc1nnc(-c2ccccc2)n1-c1ccccc1,2*,1.4,-1,6,1,9
O=[N+]([O-])c1cccnc1N1CCC(c2cc(-c3ccc(Cl)cc3Cl)n[nH]2)CC1,0.8,0.7,0,1,1,79*
CCOC(=O)CN1C(=O)N[C@@H](CCc2ccccc2)[C@@H](C(=O)OC)[C@H]1C,x,x,x,53*,x,x
COc1cc(/C=N/NC(=O)c2ccccc2)ccc1O,1.1,1.1,-2,3,1,-9
C/C(=N\NC(N)=O)c1ccc(Cl)s1,x,x,x,1,x,x
O=Cc1cn[nH]c1-c1ccccc1,1,1,-3,-1,1,75*
COC(=O)[C@H](C)NC(=O)NCc1ccccc1F,1,0.9,0,-1,1,-7
CC(=O)N1CCN(S(=O)(=O)c2ccc(C)cc2)C1c1ccc(N(C)C)cc1 (stereo not drawn),1,1,-5,2,1.1,-13
CNC(=O)C1CCC(=O)N1Cc1ccccc1Cl (stereo not drawn),1,1,2,5,1,-4
c1ccc(N/N=C(\Cc2ncc[nH]2)c2ccccc2)cc1,2.3*,1.5,3,-3,1,-11
SMILES,PMI act satM6P,PMI act,TNAP inh hiacc,Rad51 HR inh,TNAP act hiacc,TNAP inh noacc
CCOCCCNC(=S)NCCCNc1nc2cc3c(cc2cc1C#N)OCO3,2.2*,1.6,1,7,1,-24
O=c1[nH][nH]c(-c2ccccc2O)c1C(C[N+](=O)[O-])c1ccc(Cl)cc1Cl (stereo not drawn),1,1,50,-61,0.5,70*
COc1cc(/C=C2\CC/C(=C\c3cc(OC)c(OC)c(OC)c3)C2=O)cc(OC)c1OC,0.9,1,0,-18,1,2
Cc1cccc2c3c([nH]c12)C(=O)CC(C)(C)S3,0.9,1,-7,0,1.1,-12
COC(=O)c1cc2sccc2n1CC(=O)Nc1cccc(SC)c1,0.9,0.9,-4,x,1,-12
Cc1ccc(S(=O)(=O)c2ccc(NN)cc2)cc1,2.5*,1.8,-4,1,1,-8
